Screens as filed in PubChem.
An excerpt weighted towards active compounds, which were near 2.2% of everything screened.
mABHD4 FP = ABHD4 inhibitors, primary screen, biochemical, fluorescence polarization, mouse. (Lyso)-N-acylphosphatidylethanolamine lipase (Mus musculus), Q8VD66. purified mABHD4, FP-Rh probe fluorescence polarization. inhibition, % at 8.92 µM. 0.54% of 370,000 active. AID 720543, 2013;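 active = inhibition exceeding the mean over every tested compound plus 3 SD, cut at about 30% in these data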;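 also: 0% = plate median of compound wells and 100% = S159A mutant with DMSO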
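System: mouse ABHD4 enzyme, wild type / Medium: HEPES pH 7.0, NaCl, Pluronic buffer / Reagent: FP-Rh activity-based fluorescent probe / Control set: S159A mutant high control, sample median low control / Detection: fluorescence polarization with parallel and perpendicular emission, 525/598 nm / Schedule: 45 min + 60 min at 25 °C / Compound dosing: 8.92 µM, single dose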
TCR CD3 inh = inhibitors of human TCR-CD3 interaction, primary screen, biochemical, fluorescence, TAMRA-labeled TCR probe. 0.37% of 360,000 active. inhibition, % at 9.4 µM. T-cell receptor (TCR);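 also: recombinant mutant TCR 2C K166C tagged with TAMRA read by polarization; 0% = receptor in buffer alone and 100% = receptor with positive control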
HTRA1 inhibitor = HTRA1 serine protease inhibitors, primary screen, biochemical, fluorescence polarization, HTS; 0.5% of 340,000 active; recombinant HTRA1, FP-rhodamine activity-based probe; inhibition, % at 5.96 µM; in the data active = inhibition above about 36%;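 also: 0% = enzyme with DMSO and 100% = wells lacking enzyme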
Target sequence (Q92743 whole entry, looked up): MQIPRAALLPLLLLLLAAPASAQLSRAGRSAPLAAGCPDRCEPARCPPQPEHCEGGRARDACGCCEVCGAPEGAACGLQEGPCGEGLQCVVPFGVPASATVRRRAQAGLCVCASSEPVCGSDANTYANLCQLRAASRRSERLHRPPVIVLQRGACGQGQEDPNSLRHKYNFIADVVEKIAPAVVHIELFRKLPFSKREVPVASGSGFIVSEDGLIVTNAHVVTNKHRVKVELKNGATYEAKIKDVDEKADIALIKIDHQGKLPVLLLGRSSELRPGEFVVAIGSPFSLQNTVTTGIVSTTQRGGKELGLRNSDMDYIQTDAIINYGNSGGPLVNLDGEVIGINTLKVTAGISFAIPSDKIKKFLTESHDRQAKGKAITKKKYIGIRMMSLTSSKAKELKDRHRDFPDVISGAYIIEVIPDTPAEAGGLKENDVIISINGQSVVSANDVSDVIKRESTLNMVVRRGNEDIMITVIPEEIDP
LEDGF integ inh = blockers of LEDGF/p75-dependent integrase strand transfer – biochemical, TR-FRET, high throughput, primary screen; inhibition, % at 3.7 µM; 0.64% of 370,000 active; HIV-1 integrase (with human LEDGF/p75); AID 743269, 2014; TR-FRET IN-LEDGF/p75 DNA integration, Eu/Cy5;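 active = inhibition above the screen-wide mean plus 3 SD, cut at about 13% in these data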;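 also: signal is the Cy5 over europium emission ratio at 671 and 618 nm; 0% = plate median of compound wells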
SIAE inh = human SIAE inhibitors, primary screen, biochemical, fluorescence polarization, FP-Rh probe, 1536-well HTS; AID 1053197, 2014; SIAE FP-Rh probe binding; 0.69% of 370,000 active; inhibition, % at 9.66 µM; Sialate O-acetylesterase (Homo sapiens), Q9HAT2;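 active = inhibition above a cutoff: mean of compounds within the control limits plus 3 SD of those, cut at about 17% in these data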;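 also: 0% = plate median of compound wells and 100% = probe without SIAE protein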
TDP2 inh = human TDP2 enzyme inhibitors, primary screen, biochemical, epi absorbance, recombinant enzyme; inhibition, % at 12.8 µM; 0.34% of 370,000 active; AID 720702, 2013; T5PNP hydrolysis, p-nitrophenol absorbance 415 nm;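 active = inhibition above the mean of all tested compounds plus 3 SD, set per campaign, cut at about 25% in these data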;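 also: 0% = DMSO with enzyme and 100% = buffer with substrate but no TDP2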
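Assay system: Recombinant human TDP2 | Quantity: 120 nM TDP2 per well | Incubation: 2 h at 37 °C | Signal: Epi absorbance | Evaluation: Percent inhibition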
BSA TAMRA ctr = compounds interfering with TAMRA-BSA probe, counter-screen for TCR-CD3 interaction inhibitor project, biochemical, fluorescence, TAMRA-labeled BSA | inhibition, % at 9.4 µM | 10% of 1,200 active | TAMRA-labeled BSA probe fluorescence counterscreen | shares compounds with TCR CD3 inh; in the data active = inhibition above about 23%;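 also: 0% = buffer low control and 100% = reference high control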
TCR-CD3 conf = TCR-CD3 interaction inhibitors, retest, confirmation, biochemical, fluorescence, TAMRA-labeled TCR probe. 48% of 1,200 active. shares compounds with TCR CD3 inh. TAMRA-labeled TCR probe fluorescence binding assay. inhibition, % at 9.4 µM
An asterisk follows results filed as active; · = not tested or not shown. Rule as the data show it, unless noted: active = inhibition above about 19%; inactive = the rest.

SMILES	mABHD4 FP	TCR CD3 inh	HTRA1 inhibitor	LEDGF integ inh	SIAE inh	TDP2 inh	BSA TAMRA ctr	TCR-CD3 conf
CN(CCC#N)C(=O)COC(=O)c1c2c(nc3ccccc13)/C(=C/c1ccco1)CC2	42*	52*	19	79*	20*	-13	-14	32*
Cc1oc2cc(O)ccc2c(=O)c1-c1nncn1-c1ccccc1	25	25*	3	2	4	-2	27*	23*
COc1ccc(-c2ccc3[nH]c4c(c3c2)CCN2C[C@@H]([C@H](C)O)[C@@H](N(C)C(=O)Nc3cc(Cl)cc(Cl)c3)C[C@@H]42)cc1	-3	-11	-17	4	-4	-1	·	·
CN(C)C(=O)[C@@H]1C[C@H]1[C@@H](NC(=O)OCc1ccccc1)c1ccccc1	0	0	0	2	7	-9	·	·
NC(Cc1ccc(O)cc1)C(=O)NN=Cc1ccccc1O (configuration not stated)	-2	4	·	-2	1	4	·	·
COc1ccc2c(CC(=O)N[C@@H](Cc3ccccc3)C(=O)O)cc(=O)oc2c1C	-2	0	14	3	-2	-9	·	·
O=C1c2cccc(NCCNCCO)c2C(=O)c2cccc(NCCNCCO)c21	-24	-1	-1	6	-36	4	·	·
COC(=O)C1CN(CCc2ccccc2)CCS(=O)(=O)N1Cc1ccc(OC)cc1 (configuration not stated)	5	·	·	-3	-4	-7	·	·
O=C(COC(=O)c1cc(Br)ccc1O)NCCC1=CCCCC1	3	-1	-4	2	12	-6	·	·
COc1ccccc1NC(=O)c1c(Nc2ccccc2C)sc(C(=O)Nc2cccc(Cl)c2)c1N	-71	21*	-66	-5	-71	3	6	12
COc1cccc(C(=O)NNC(=O)c2ccc3ccccc3c2O)c1	5	40*	8	-12	1	-18	-7	36*
CCC(=O)NNC(=O)c1c(O)c2ccccc2[nH]c1=O	3	33*	-4	-3	-1	0	-4	24*
COc1ccc(C(=O)NNC(=S)NC(=O)c2ccco2)cc1	9	12	10	2	0	-15	·	·
O=C(N/N=C/c1cn(-c2ccccc2)nc1-c1cc2ccccc2o1)c1c[nH]c2ccccc12	-61	25*	-94	3	-82	2	11	16
COc1ccc(C(=O)NNC(=O)c2cc3ccccc3cc2O)cc1	13	32*	7	-9	4	8	-11	24*
CCOC(=O)C1=C(CC)Nc2ccccc2N=C1NC(=O)Nc1ccc(Cl)c(Cl)c1	-100	79*	-93	-2	-101	6	20	54*
CCCCCCCC(=O)NNC(=O)c1c(O)c2ccccc2[nH]c1=O	0	15	4	-6	1	-2	·	·
CC(=O)N(C)C1(c2nnnn2CCOC(=O)Nc2ccc(Cl)cc2)CCCCC1	4	30*	4	0	-2	-3	1	2
C=CCn1c(O)c(N=NC(=O)CNC(=O)/C=C/c2ccco2)c2ccccc21	0	23*	4	2	3	-2	-5	20*
C[C@H](CO)N1C[C@H](C)[C@@H](CN(C)C(=O)C2CC2)OCc2cn(nn2)CCCC1=O	2	1	·	-4	3	11	·	·
O=C(NNC(=O)c1ccc2ccccc2c1O)c1cccs1	6	40*	16	-7	10	3	-2	33*
COc1ccc(/C=N/NC(=O)c2ccncc2)cc1[N+](=O)[O-]	3	-2	2	-1	-6	9	·	·
Cc1oc2ccc(O)cc2c1C(=O)c1ccc([N+](=O)[O-])cc1	8	4	-2	1	3	-4	·	·
C=CCN1C(=O)[C@H](CC(=O)N2CCCCC2)[C@@]2(C(=O)OCC)CCCC=C12	2	·	·	-1	5	5	·	·
O=C(CN1C(=O)/C(=C/c2ccco2)SC1=S)NC1CCS(=O)(=O)C1 (configuration not stated)	26	22*	11	55*	6	16	-7	1
SMILES	mABHD4 FP	TCR CD3 inh	HTRA1 inhibitor	LEDGF integ inh	SIAE inh	TDP2 inh	BSA TAMRA ctr	TCR-CD3 conf
CCC(=O)N1CCC1(C)C(=O)Nc1cccc(OC)c1 (configuration not stated)	0	3	·	5	4	-2	·	·
C[C@H](CO)N1C[C@H](C)[C@@H](CN(C)C(=O)Nc2ccc(C(F)(F)F)cc2)Oc2ccc(NC(=O)Nc3ccc(C(F)(F)F)cc3)cc2C1=O	-157	76*	-165	-3	-110	-3	25*	48*
O=C(NNC(=O)c1cc(Cl)ccc1O)c1ccc(NS(=O)(=O)c2cccs2)cc1	1	24*	27	-10	12	-2	-17	17
COc1ccc(NC(=O)N(C)C[C@@H]2OCc3cn(nn3)CCCC(=O)N([C@H](C)CO)C[C@H]2C)cc1	11	32*	4	-1	10	1	2	1
S=C(Nc1ccccc1)N1CCn2cccc2C1c1cccnc1 (configuration not stated)	1	2	1	-1	12	8	·	·
COc1cc(/C=N/NC(=O)COc2ccc(Cl)cc2)ccc1OS(=O)(=O)c1ccc(C)cc1	-41	57*	-75	-2	1	9	13	36*
O=C(CN1C(=O)NC2(CCOc3ccccc32)C1=O)c1ccc(F)cc1 (configuration not stated)	-1	19*	-4	2	0	2	0	2
CCN(CC)c1ccc(NC(=O)COc2ccccc2C#N)cc1S(=O)(=O)Nc1ccccc1OC	-44	21*	-42	0	-26	4	2	9
O=C(NNC(=O)c1ccccc1O)c1ccco1	-1	6	6	3	5	0	·	·
N#Cc1ccc(CC(=O)c2ccccc2)[nH]c1=O	43*	60*	28	6	7	-4	16	9
O=C(c1ccc(Cl)c(S(=O)(=O)N2CCc3ccccc32)c1)N1CCN(c2ccccc2O)CC1	3	-5	-24	1	2	0	·	·
O=C(NNC(=O)c1ccc2ccccc2c1O)c1ccccc1Cl	22	29*	30	-12	15	-9	-5	35*
CC1(C)CC2CC(C)(CN2S(=O)(=O)c2ccc(C(=O)Nc3cccc(S(=O)(=O)N4CCOCC4)c3)cc2)C1 (configuration not stated)	-84	35*	-66	-2	-92	-4	5	29*
COc1ccc(CNC2CCC23CCCCC3)cc1OC (configuration not stated)	2	·	·	-1	3	-2	·	·
